In the test the target is T1, B2 bradykinin receptor (Rattus norvegicus, UniProt P25023).
T1 sequence (P25023 whole entry): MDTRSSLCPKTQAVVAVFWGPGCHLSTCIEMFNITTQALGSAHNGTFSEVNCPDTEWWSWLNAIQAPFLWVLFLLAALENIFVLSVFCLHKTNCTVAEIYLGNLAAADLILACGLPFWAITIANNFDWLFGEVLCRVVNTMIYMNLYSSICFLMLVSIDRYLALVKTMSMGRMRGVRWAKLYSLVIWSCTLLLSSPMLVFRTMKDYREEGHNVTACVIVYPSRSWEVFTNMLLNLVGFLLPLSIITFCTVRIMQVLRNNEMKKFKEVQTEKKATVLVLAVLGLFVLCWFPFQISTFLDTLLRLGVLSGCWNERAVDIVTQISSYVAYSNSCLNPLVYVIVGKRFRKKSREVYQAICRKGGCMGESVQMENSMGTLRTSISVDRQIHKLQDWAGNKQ
As to the kind of experiment: In vitro Bradykinin receptor B2 antagonist activity by using rat uterus functional assay. The method in brief: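 Uterine horns from female Sprague-Dawley rats primed with stilbesterol (100 μg/kg) 18 h earlier. Tissue held at 1 g tension in De Jalon's solution, 31 °C, aerated. […] Potency by Arunlakshana-Schild analysis.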

As a reminder, the Kd is the constant that tells how readily two partners part at equilibrium. The low end stands for tighter binding, the high end for weaker binding. In the case of `N=C(N)NCCCCC(=O)N1CCC[C@@H]1C(=O)N1C[C@@H](O)C[C@@H]1C(=O)NCC(=O)N[C@@H](Cc1cccs1)C(=O)N[C@@H](CO)C(=O)N1Cc2ccccc2C[C@@H]1C(=O)N(CC(=O)N[C@@H](CCCNC(=N)N)C(=O)O)C1CCCCC1`, the Kd is 22.4 nM.

(Values after BindingDB's records for doi:10.1021/jm950716i (Cortech, 1996).)
